# Measurements of several laboratories.
# Each line is one published result; the experiments were not run side by side.
# Target: Serine/threonine-protein kinase Sgk1 (SGK1, Homo sapiens, UniProt O00141)
# One construct used (O00141 1-431): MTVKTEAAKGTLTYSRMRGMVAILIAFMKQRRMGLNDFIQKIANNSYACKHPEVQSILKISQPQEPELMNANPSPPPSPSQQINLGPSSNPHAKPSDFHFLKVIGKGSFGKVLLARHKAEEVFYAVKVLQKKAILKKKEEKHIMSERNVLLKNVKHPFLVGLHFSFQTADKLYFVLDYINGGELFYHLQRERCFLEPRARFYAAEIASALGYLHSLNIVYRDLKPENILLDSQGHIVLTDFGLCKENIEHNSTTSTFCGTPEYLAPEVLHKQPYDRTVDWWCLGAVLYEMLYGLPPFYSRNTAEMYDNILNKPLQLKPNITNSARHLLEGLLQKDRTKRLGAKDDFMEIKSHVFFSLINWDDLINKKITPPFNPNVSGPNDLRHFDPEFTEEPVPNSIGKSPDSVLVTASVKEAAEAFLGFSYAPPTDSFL
Compound,read-out,mode,method,tested at,measurement,value
C#Cc1n[nH]c2c(-c3cn(C(C)c4ccccn4)c(=O)[nH]c3=O)cc(F)cc12 (stereo not drawn),enzyme activity,inhibitor,,1 µM,inhibition,0%
O=c1[nH]c2ccccc2n1C1CCN(Cc2ccc(-c3[nH]c4cc5ncnc5cc4nc3-c3ccccc3)cc2)CC1,cell-free assay,,,0.5 µM,remaining signal,102%
Nc1ncc(-c2nc(N3CCOCC3)nc(N3CCOCC3)n2)c(C(F)F)n1,binding,,competition with immobilised ligand,10 µM,remaining binding,77%
Cn1cc(-c2cccc(N3CCc4c(sc5c4CC(C)(C)C5)C3=O)c2CO)cc(Nc2ccncn2)c1=O,enzyme activity,inhibitor,,1 µM,inhibition,-11%
COc1ncccc1-c1cnn2ccc(N3CCN(C(=O)OC(C)C)CC3)nc12,binding,,competition with immobilised ligand,1 µM,remaining binding,100%
N#CC1(c2ccccn2)CCN(Cc2cc(C(=O)O)c(=O)n3ccccc23)CC1,cell-free assay,,competition with immobilised ligand,1 µM,remaining binding,87%
CC(C)(C)c1cc(C=C(C#N)C#N)cc(Br)c1O,enzyme activity,inhibitor,,0.5 µM,remaining activity,95.3%
Cn1cc(-c2cc(F)cc(N3CCn4c(cc5c4CCCC5)C3=O)c2CO)cc(Nc2ccc(N3CCN(C4COC4)CC3)cn2)c1=O,enzyme activity,inhibitor,,0.1 µM,inhibition,13%
Cn1cncc1[C@@](O)(COc1ccc(C#N)cc1-c1ccc(OC(F)(F)F)cc1)c1ccc(C#N)cc1,cell-free assay,,competition with immobilised ligand,1 µM,remaining binding,100%
